Data from ChEMBL document CHEMBL1153722, “Design, synthesis, and characterization of peptide-based rab geranylgeranyl transferase inhibitors” (J Med Chem, 2009).
Square brackets hold non-standard residues; d marks the D form. Peptide text beside a SMILES is read from it. * marks the point of attachment. Hydrocinnamoyl = O=C(CCc1ccccc1)*; Undecanoyl = CCCCCCCCCCC(=O)*; pGlu = O=C1CC[C@@H](C(=O)O)N1; Nicotinoyl = O=C(c1cccnc1)*; Ac6c = NC1(C(=O)O)CCCCC1; Morpholide = C1CN(*)CCO1; Piperidide = C1CCN(*)CC1; NHBn = c1ccc(CN*)cc1; NHPh = c1ccc(N*)cc1; NHNH2 = NN*

Species: Rattus norvegicus
Assay: Inhibition of rat recombinant Rab geranylgeranyltransferase at 100 uM in presence of canine Rab7 and rat REP1 NBD-FPP based continuous fluorimetric assay
Outline: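 Continuous fluorometric assay in 96/384-well format: 3 μM Rab7, 3 μM REP1, 9 μM NBD-FPP and 400 nM RabGGTase, with or without inhibitor. […] IC50 was calculated from three independent measurements.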

SMILES | inhibition
CCCCCCCCCCC(=O)NC(Cc1ccc(O)cc1)C(=O)N[C@@H](Cc1c[nH]cn1)C(=O)N[C@@H](Cc1c[nH]cn1)C(=O)NCC(O)CO (some centres undefined) | 89%
CC(C)(C)Oc1ccc(C[C@H](NC(=O)CNC(=O)[C@H](Cc2cn(C(c3ccccc3)(c3ccccc3)c3ccccc3)cn2)NC(=O)c2coc(-c3ccccc3)n2)C(=O)O)cc1 | 80%
CCCCCCCCCCCOc1ccc(C(=O)N[C@@H](Cc2c[nH]cn2)C(=O)N[C@@H](Cc2c[nH]cn2)C(=O)N[C@@H](Cc2c[nH]cn2)C(N)=O)cc1 | 32%
CC(C)C[C@H](NC(=O)[C@@H]1CCC(=O)N1)C(=O)N[C@@H](CCCCN)C(=O)NC1(C(N)=O)CCCCC1 ([pGlu]LK[Ac6c]-NH2) | 95%
CC[C@H](C)[C@H](NC(=O)[C@H](Cc1ccccc1)NC(=O)c1cccnc1)C(=O)N[C@@H](CCCNC(=N)N)C(=O)OC (Nicotinoyl-Phe-Ile-Arg-OMe) | 105%
CC(C)CCNC(=O)[C@H](Cc1ccccc1)NC(=O)CNC(=O)[C@@H]1CCCN1C(=O)/C=C/c1ccccc1 | 80%
O=C(N[C@@H](CO)C(=O)N[C@@H](Cc1ccccc1)C(=O)N[C@@H](CO)C(=O)Nc1ccccc1)C(Br)C(Br)c1ccc(F)cc1 (some centres undefined) | 81%
CC(C)C[C@H](NC(=O)[C@H](COC(C)(C)C)NC(=O)[C@H](Cc1ccccc1)NC(=O)/C=C/c1ccc(F)cc1)C(N)=O | 83%
C[C@H](NC(=O)[C@@H](NC(=O)c1ccc(-c2ccccc2)cc1)[C@@H](C)O)C(=O)N[C@@H](CCC(=O)O)C(N)=O | 82%
O=C(CCc1ccccc1)N[C@@H](CO)C(=O)N[C@@H](Cc1ccccc1)C(=O)N[C@@H](CO)C(=O)N1CCCCC1 (Hydrocinnamoyl-Ser-Phe-Ser-Piperidide) | 62%
COC(=O)[C@H](CO)NC(=O)CNC(=O)[C@H](Cc1ccccc1)NC(=O)c1csc(-c2cccs2)n1 | 123%
NC(=O)CC[C@H](NC(=O)[C@H](Cc1ccccc1)NC(=O)CNC(=O)CCc1ccccc1)C(=O)NC1CCCCC1 | 50%
O=C(CCc1ccccc1)N[C@@H](CO)C(=O)N[C@@H](Cc1ccccc1)C(=O)N[C@@H](CO)C(=O)N1CCOCC1 (Hydrocinnamoyl-Ser-Phe-Ser-Morpholide) | 94%
COC(=O)[C@H](CCC(N)=O)NC(=O)[C@H](Cc1ccccc1)NC(=O)CNC(=O)CCc1ccccc1 (Hydrocinnamoyl-Gly-Phe-Gln-OMe) | 92%
C=CCCCOC(=O)[C@H](CCC(N)=O)NC(=O)[C@H](Cc1ccccc1)NC(=O)[C@H](C)NC(=O)CCc1ccccc1 | 75%
NCCCCNC(=O)[C@H](Cc1ccc(O)cc1)NC(=O)CNC(=O)[C@H](Cc1ccc(O)cc1)NC(=O)c1ccc(F)cc1 | 88%
NC(=O)CC[C@H](NC(=O)[C@H](Cc1ccccc1)NC(=O)[C@H](CO)NC(=O)CCc1ccccc1)C(=O)NC1CCCCC1 | 99%
COC(=O)[C@H](CO)NC(=O)CNC(=O)[C@H](Cc1ccccc1)NC(=O)c1coc(-c2ccccc2)n1 | 115%
NCCOC(=O)[C@H](Cc1ccc(O)cc1)NC(=O)CCNC(=O)[C@H](Cc1c[nH]cn1)NC(=O)OCc1ccccc1 | 100%
NCCOC(=O)[C@H](Cc1ccc(O)cc1)NC(=O)CNC(=O)[C@H](Cc1c[nH]cn1)NC(=O)OCc1ccccc1 | 101%
CC(C)C[C@H](NC(=O)/C=C/c1ccccc1)C(=O)N[C@@H](Cc1ccccc1)C(=O)N[C@@H](Cc1ccccc1)C(=O)NC1CCCCC1 | -4%
CC(C)C[C@H](NC(=O)[C@H](COC(C)(C)C)NC(=O)[C@H](Cc1ccccc1)NC(=O)/C=C/c1ccc(F)cc1)C(=O)Nc1nccs1 | 112%
O=C(CCc1ccccc1)N[C@@H](CO)C(=O)NCC(=O)N[C@@H](CO)C(=O)N1CCOCC1 (Hydrocinnamoyl-Ser-Gly-Ser-Morpholide) | 83%
CON(C)C(=O)[C@H](CC(C)C)NC(=O)[C@H](COC(C)(C)C)NC(=O)[C@H](Cc1ccccc1)NC(=O)/C=C/c1ccc(F)cc1 | 94%
NNC(=O)[C@H](CO)NC(=O)CNC(=O)[C@H](CO)NC(=O)CCc1ccccc1 (Hydrocinnamoyl-Ser-Gly-Ser-NHNH2) | 94%
C=CCOC(=O)[C@H](Cc1c[nH]cn1)NC(=O)[C@H](Cc1ccccc1)NC(=O)CNC(=O)C1COC(c2ccccc2)=N1 (some centres undefined) | 106%
CC(=O)Nc1cc(C(=O)N2CCC[C@H]2C(=O)N[C@@H](C(=O)N[C@@H](CCC(=O)O)C(N)=O)C(C)C)ccc1[N+](=O)[O-] | 111%
O=C(CCNC(=O)[C@H](Cc1c[nH]cn1)NC(=O)OCc1ccccc1)N[C@@H](Cc1ccc(O)cc1)C(=O)Nc1nccs1 | 73%
C[C@@H](NC(=O)CCc1ccccc1)C(=O)N[C@@H](Cc1ccccc1)C(=O)N[C@@H](CCC(N)=O)C(N)=O | 95%

More lines, now with the values ahead:

inhibition | SMILES
89% | O=C(CCc1ccc(F)cc1)N[C@@H](Cc1ccc(O)cc1)C(=O)NCC(=O)N[C@@H](Cc1ccc(O)cc1)C(=O)NCc1ccc(F)cc1F
101% | CCCCCCCCCCC(=O)N[C@@H](Cc1c[nH]cn1)C(=O)N[C@@H](Cc1ccccc1)C(=O)N[C@@H](Cc1ccc(O)cc1)C(=O)NCCCn1ccnc1
93% | CCCCCCCCCCCOc1ccc(C(=O)N[C@@H](Cc2cnc[nH]2)C(=O)N[C@@H](Cc2ccc(O)cc2)C(=O)N[C@@H](Cc2ccccc2)C(=O)NCC(O)CO)cc1 (some centres undefined)
50% | O=C(/C=C/c1ccccc1)N[C@@H](Cc1ccccc1)C(=O)N[C@@H](Cc1ccccc1)C(=O)N[C@@H](Cc1ccc(O)cc1)C(=O)O
90% | O=C(CCNC(=O)[C@H](Cc1c[nH]cn1)NC(=O)OCc1ccccc1)N[C@@H](Cc1ccc(O)cc1)C(=O)O
64% | CCCCCCCCCCC(=O)N[C@@H](Cc1ccc(O)cc1)C(=O)N[C@@H](Cc1c[nH]cn1)C(=O)N[C@@H](Cc1c[nH]cn1)C(=O)O (Undecanoyl-Tyr-His-His-OH)
90% | NC(=O)CC[C@H](NC(=O)[C@H](Cc1ccccc1)NC(=O)[C@H](CO)NC(=O)CCc1ccccc1)C(=O)Nc1ccccc1 (Hydrocinnamoyl-Ser-Phe-Gln-NHPh)
89% | O=C(CCc1ccccc1)N[C@@H](CO)C(=O)N[C@@H](Cc1ccccc1)C(=O)N[C@@H](CO)C(=O)Nc1ccccc1 (Hydrocinnamoyl-Ser-Phe-Ser-NHPh)
106% | CCCCCCCCCCCOc1ccc(C(=O)N[C@@H](Cc2ccc(O)cc2)C(=O)N[C@@H](Cc2ccc(O)cc2)C(=O)N[C@@H](Cc2ccc(O)cc2)C(=O)O)cc1
87% | NC(=O)CC[C@H](NC(=O)[C@H](Cc1ccccc1)NC(=O)[C@H](CO)NC(=O)CCc1ccccc1)C(=O)NCc1ccccc1 (Hydrocinnamoyl-Ser-Phe-Gln-NHBn)
70% | CCCCCCCCCCC(=O)N[C@@H](Cc1c[nH]cn1)C(=O)N[C@@H](Cc1ccccc1)C(=O)N[C@@H](Cc1ccc(O)cc1)C(=O)O (Undecanoyl-His-Phe-Tyr-OH)
10% | CCCCCc1ccc(CCC(=O)N[C@H](Cc2cnc[nH]2)C(=O)N[C@@H](Cc2ccc(O)cc2)C(=O)N[C@@H](Cc2ccccc2)C(=O)O)cc1
89% | O=C(CCc1ccc(F)cc1)N[C@@H](Cc1ccc(O)cc1)C(=O)NCC(=O)N[C@@H](Cc1ccc(O)cc1)C(=O)Nc1ccc(F)cc1F
76% | CCCCCCCCCCC(=O)N[C@@H](Cc1c[nH]cn1)C(=O)N[C@@H](Cc1ccccc1)C(=O)N[C@@H](Cc1ccc(O)cc1)C(=O)NOC(C)(C)C
97% | CCCCCCCCCCC(=O)N[C@@H](Cc1c[nH]cn1)C(=O)N[C@@H](Cc1cnc[nH]1)C(=O)N[C@@H](Cc1ccc(O)cc1)C(=O)OCCN
